Data as given in ChEMBL document CHEMBL3763100, “Structure-guided design of new indoles as negative allosteric modulators (NAMs) of N-methyl-D-aspartate receptor (NMDAR) containing GluN2B subunit” (Bioorg Med Chem, 2016).
Activity calls are given as the source filed them. No cut-off for these calls is given here.

Key:
[1] = target: Glutamate receptor ionotropic, NMDA 2B (Rattus norvegicus, UniProt Q00960); assay: Displacement of [3H]ifenprodil from Wistar rat cerebral cortex GluN2B receptor after 120 mins; format: tissue-based
Mus musculus = assay: Anticonvulsant activity in DBA/2 mouse assessed as prevention of audiogenic seizures at 100 umol/kg, ip administered 30 mins prior to testing; format: functional, organism-based
In short: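 DBA/2 mice genetically prone to sound-induced seizures (8-12 g, 22-25 days old), groups of 10 of either sex. Dosed ip in fresh 50% DMSO/50% sterile saline, or vehicle alone. After 30 min, 60 s habituation under a dome, then auditory stimulus (12-16 kHz, 109 dB) for 60 s or until tonic extension. Latency to and incidence of wild running, clonus, tonic phases were scored; incidence compared by Fisher's exact test.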

[2] = target: Glutamate receptor ionotropic, NMDA 2B (Rattus norvegicus) (UniProt Q00960); assay: Displacement of [3H]ifenprodil from Wistar rat cerebral cortex GluN2B receptor at 0.1 uM after 120 mins relative to control; format: tissue-based
In short: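 Male Wistar-derived rat cerebral cortex membranes (175 ± 25 g rats) in Tris-HCl pH 7.4. […] Filtration, washing and counting followed. Test compounds were run at three concentrations in duplicate, with 0.1 μM used for % inhibition.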

[3] = target: Glutamate receptor ionotropic, NMDA 2B (Rattus norvegicus) (UniProt Q00960); assay: Displacement of [3H]ifenprodil from Wistar rat cerebral cortex GluN2B receptor at 0.1 uM relative to control

Glutamate receptor ionotropic, NMDA 2B (Rattus norvegicus), sequence (Q00960 27-1482 limits assumed): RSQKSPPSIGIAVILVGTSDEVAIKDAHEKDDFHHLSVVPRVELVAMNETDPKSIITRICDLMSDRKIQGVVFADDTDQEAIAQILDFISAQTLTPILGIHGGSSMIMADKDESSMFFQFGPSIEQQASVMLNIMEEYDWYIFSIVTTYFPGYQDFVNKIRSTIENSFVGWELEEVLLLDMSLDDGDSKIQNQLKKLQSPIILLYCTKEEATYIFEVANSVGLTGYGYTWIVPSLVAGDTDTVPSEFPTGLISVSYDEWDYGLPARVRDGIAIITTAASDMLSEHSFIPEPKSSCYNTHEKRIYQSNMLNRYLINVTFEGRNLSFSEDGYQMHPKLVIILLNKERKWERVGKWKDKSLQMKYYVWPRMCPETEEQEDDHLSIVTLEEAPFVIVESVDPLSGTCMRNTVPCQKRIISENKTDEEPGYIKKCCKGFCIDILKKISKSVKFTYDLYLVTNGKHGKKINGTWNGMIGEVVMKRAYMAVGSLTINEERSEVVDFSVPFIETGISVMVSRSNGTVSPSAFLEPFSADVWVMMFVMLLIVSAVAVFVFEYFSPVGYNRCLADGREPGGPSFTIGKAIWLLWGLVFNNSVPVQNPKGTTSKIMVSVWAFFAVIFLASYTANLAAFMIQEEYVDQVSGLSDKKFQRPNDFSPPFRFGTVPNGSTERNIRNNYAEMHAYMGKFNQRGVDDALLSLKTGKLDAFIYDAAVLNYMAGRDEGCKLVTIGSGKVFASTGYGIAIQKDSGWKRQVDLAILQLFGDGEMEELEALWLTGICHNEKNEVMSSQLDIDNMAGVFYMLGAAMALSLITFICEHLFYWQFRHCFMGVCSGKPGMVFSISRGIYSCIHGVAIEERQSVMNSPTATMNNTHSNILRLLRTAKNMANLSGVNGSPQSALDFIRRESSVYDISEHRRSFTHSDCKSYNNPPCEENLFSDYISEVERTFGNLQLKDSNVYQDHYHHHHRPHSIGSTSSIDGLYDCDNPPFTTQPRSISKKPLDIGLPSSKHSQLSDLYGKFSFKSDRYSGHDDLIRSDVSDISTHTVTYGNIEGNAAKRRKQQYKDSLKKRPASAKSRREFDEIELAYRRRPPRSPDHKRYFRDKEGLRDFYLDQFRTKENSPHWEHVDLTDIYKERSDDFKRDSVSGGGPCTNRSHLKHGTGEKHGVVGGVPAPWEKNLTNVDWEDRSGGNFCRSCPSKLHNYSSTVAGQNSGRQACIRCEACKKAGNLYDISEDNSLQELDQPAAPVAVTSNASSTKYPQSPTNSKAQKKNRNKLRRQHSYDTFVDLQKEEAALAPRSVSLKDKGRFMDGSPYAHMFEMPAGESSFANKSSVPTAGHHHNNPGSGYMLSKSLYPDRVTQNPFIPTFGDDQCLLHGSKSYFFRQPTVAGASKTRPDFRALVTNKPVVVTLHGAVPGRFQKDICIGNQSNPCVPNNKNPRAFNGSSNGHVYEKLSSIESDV
Glutamate receptor ionotropic, NMDA 2B, sequence (Q00960 whole entry): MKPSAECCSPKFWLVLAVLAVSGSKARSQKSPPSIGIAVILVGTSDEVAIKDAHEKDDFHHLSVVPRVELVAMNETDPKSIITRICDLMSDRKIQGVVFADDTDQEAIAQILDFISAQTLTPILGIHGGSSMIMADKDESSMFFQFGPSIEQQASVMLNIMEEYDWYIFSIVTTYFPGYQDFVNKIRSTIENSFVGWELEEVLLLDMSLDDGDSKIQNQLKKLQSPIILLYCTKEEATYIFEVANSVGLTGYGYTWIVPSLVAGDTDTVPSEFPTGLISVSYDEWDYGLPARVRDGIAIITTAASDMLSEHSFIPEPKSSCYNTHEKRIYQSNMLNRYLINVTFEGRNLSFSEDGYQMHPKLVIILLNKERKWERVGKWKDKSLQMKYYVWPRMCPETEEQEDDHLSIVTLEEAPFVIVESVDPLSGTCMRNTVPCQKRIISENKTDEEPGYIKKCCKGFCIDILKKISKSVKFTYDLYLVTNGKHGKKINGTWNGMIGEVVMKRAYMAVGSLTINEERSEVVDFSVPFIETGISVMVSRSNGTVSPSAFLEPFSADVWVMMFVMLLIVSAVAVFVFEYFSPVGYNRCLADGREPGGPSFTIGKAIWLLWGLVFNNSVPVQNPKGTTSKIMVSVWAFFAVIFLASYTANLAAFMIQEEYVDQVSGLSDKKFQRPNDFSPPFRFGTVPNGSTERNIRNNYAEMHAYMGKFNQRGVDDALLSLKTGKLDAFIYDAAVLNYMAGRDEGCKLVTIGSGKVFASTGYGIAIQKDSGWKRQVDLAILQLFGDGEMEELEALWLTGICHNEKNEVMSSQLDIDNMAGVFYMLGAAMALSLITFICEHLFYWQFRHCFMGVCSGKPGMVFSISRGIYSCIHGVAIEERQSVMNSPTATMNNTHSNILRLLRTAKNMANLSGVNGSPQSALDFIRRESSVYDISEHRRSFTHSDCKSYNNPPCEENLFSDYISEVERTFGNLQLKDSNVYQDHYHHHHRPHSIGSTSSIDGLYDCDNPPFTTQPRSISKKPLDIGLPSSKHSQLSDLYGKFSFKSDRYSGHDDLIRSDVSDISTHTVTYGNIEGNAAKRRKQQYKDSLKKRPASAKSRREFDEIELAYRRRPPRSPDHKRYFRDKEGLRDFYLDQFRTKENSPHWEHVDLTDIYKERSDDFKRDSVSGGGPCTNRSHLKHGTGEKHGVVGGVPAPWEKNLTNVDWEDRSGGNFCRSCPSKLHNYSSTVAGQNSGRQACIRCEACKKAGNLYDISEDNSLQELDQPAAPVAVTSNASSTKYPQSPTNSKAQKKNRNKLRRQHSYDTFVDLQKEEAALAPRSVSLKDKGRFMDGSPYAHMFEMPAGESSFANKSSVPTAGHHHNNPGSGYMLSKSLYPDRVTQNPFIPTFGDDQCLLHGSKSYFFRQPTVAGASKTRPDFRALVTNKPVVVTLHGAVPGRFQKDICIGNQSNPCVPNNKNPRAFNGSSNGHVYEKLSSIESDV

Compound | IC50 [1] | Activity (Mus musculus) | inhibition [2] | inhibition [3]
CCc1ccc(CC2CCN(CC(=O)c3c[nH]c4ccc(O)cc34)CC2)cc1 | 71 nM | inactive | 75% | 
Cc1ccc(CC2CCN(CC(=O)c3c[nH]c4ccc(O)cc34)CC2)cc1C | 3330 nM |  | < 5% | 
O=C(CN1CCC(Oc2ccccc2)CC1)c1c[nH]c2ccc(O)cc12 |  |  | 9% | 
COc1ccc(CC2CCN(CC(=O)c3c[nH]c4ccc(O)cc34)CC2)cc1 | 1280 nM |  | 16% | 
O=C(Cc1c[nH]c2ccc(O)cc12)N1CCC(Cc2ccc(F)cc2)CC1 |  |  | 19% | 
O=C(Cc1c[nH]c2ccc(O)cc12)N1CCC(Cc2ccccc2)CC1 |  |  | 5% | 
O=C(CN1CCC(Cc2ccccc2)CC1)c1c[nH]c2ccc(O)cc12 |  |  |  | 75%
Cc1ccc(CC2CCN(CC(=O)c3c[nH]c4ccc(O)cc34)CC2)cc1 | 83 nM | inactive | 66% | 
Oc1ccc2[nH]cc(CCN3CCC(Cc4ccccc4)CC3)c2c1 |  |  | 42% | 
